“And” between values parts separate entries of the source, which are not always exact repeats. Identical values can stand only once.
System: U2OS
Experiment: Multiplex assay against U2OS
Format: toxicity, cell-based
Conditions: human, number of replicates 2
In short: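 Live cells were stained at seeding with Hoechst33342, BioTracker Green Microtubule Cytoskeleton Dye, MitoTracker Red and Annexin V Alexa Fluor 680. Following compound addition, they were imaged on a CQ1 microscope at 37°C and 5% CO2 and gated by CellPathfinder machine learning into Hoechst high-intensity objects or normal cells, with normal cells split into healthy, pyknosed or fragmented nuclei and pyknosed cells into mitotic or apoptotic. Tubulin, mitochondrial-mass and membrane-permeability phenotypes are per cents of healthy-nucleus cells.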

[1] = 12 h, 1 µM, compound concentration 1 uM
[2] = 12 h, 10 µM, compound concentration 10 uM
[3] = 24 h, 1 µM, compound concentration 1 uM
[4] = 24 h, 10 µM, compound concentration 10 uM
[5] = 48 h, 1 µM, compound concentration 1 uM
[6] = 48 h, 10 µM, compound concentration 10 uM

## COCCNC1CCC(Nc2cc(-c3csc(NCC4(C#N)CCOCC4)n3)c(Cl)cn2)CC1 (stereo not drawn)
[1]
  Population Apoptotic (%): 45% and 87%
  Population Fragmented Nuclei (%): 17% and 9%
  Population Healthy Nuclei (%): 34% and 40%
  Population Hoechst High Intensity Objects (%): 0%
  Population Mitochondria Different-Phenotype (%): 7%
  Population Normal (%): 100% and 99%
  Population Pyknosed Nuclei (%): 48% and 49%
  Population Tubulin-Different-Phenotype (%): 57% and 58%
[2]
  Population Apoptotic (%): 83% and 89%
  Population Fragmented Nuclei (%): 10%
  Population Hoechst High Intensity Objects (%): 2% and 1%
  Population Mitochondria Different-Phenotype (%): 40% and 66%
  Population Mitotic Cells (%): 16% and 10%
  Population Normal (%): 97% and 98%
  Population Pyknosed Nuclei (%): 40% and 78%
  Population Tubulin-Different-Phenotype (%): 50%
[3]
  Population Apoptotic (%): 59% and 94%
  Population Fragmented Nuclei (%): 13% and 9%
  Population Healthy Nuclei (%): 25% and 26%
  Population Hoechst High Intensity Objects (%): 0% and 3%
  Population Membrane Permeable-Phenotype (%): 0% and 14%
  Population Mitochondria Different-Phenotype (%): 0% and 11%
  Population Normal (%): 100% and 96%
  Population Pyknosed Nuclei (%): 61% and 63%
  Population Tubulin-Different-Phenotype (%): 55%
[4]
  Population Apoptotic (%): 91%
  Population Fragmented Nuclei (%): 9% and 6%
  Population Hoechst High Intensity Objects (%): 2% and 3%
  Population Membrane Permeable-Phenotype (%): 0% and 20%
  Population Mitochondria Different-Phenotype (%): 33% and 58%
  Population Mitotic Cells (%): 8%
  Population Normal (%): 97% and 96%
  Population Pyknosed Nuclei (%): 84% and 60%
  Population Tubulin-Different-Phenotype (%): 66% and 52%
[5]
  Population Apoptotic (%): 98% and 78%
  Population Fragmented Nuclei (%): 11% and 16%
  Population Healthy Nuclei (%): 7% and 9%
  Population Hoechst High Intensity Objects (%): 5% and 0%
  Population Membrane Permeable-Phenotype (%): 53% and 66%
  Population Mitochondria Different-Phenotype (%): 38% and 66%
  Population Normal (%): 94% and 100%
  Population Pyknosed Nuclei (%): 81% and 74%
  Population Tubulin-Different-Phenotype (%): 69% and 100%
[6]
  Population Apoptotic (%): 100% and 94%
  Population Fragmented Nuclei (%): 9% and 5%
  Population Healthy Nuclei (%): 6% and 16%
  Population Hoechst High Intensity Objects (%): 2% and 3%
  Population Membrane Permeable-Phenotype (%): 66% and 40%
  Population Mitochondria Different-Phenotype (%): 66% and 80%
  Population Mitotic Cells (%): 0% and 5%
  Population Normal (%): 97% and 96%
  Population Pyknosed Nuclei (%): 83% and 78%
  Population Tubulin-Different-Phenotype (%): 66% and 72%

## COc1ccc(-c2cc3c(C)nc(N)nc3n([C@H]3CC[C@H](OCCO)CC3)c2=O)cn1 [PF-04691502]
[1]
  Population Apoptotic (%): 50% and 76%
  Population Healthy Nuclei (%): 57% and 78%
  Population Hoechst High Intensity Objects (%): 0%
  Population Membrane Permeable-Phenotype (%): 10% and 2%
  Population Mitochondria Different-Phenotype (%): 0% and 1%
  Population Mitotic Cells (%): 50% and 23%
  Population Normal (%): 100%
  Population Pyknosed Nuclei (%): 6% and 12%
  Population Tubulin-Different-Phenotype (%): 84% and 83%
[2]
  Population Apoptotic (%): 88% and 83%
  Population Fragmented Nuclei (%): 25% and 13%
  Population Healthy Nuclei (%): 46% and 54%
  Population Hoechst High Intensity Objects (%): 3% and 2%
  Population Membrane Permeable-Phenotype (%): 0% and 7%
  Population Mitochondria Different-Phenotype (%): 0% and 3%
  Population Mitotic Cells (%): 11% and 16%
  Population Normal (%): 96% and 97%
  Population Pyknosed Nuclei (%): 28% and 32%
  Population Tubulin-Different-Phenotype (%): 80% and 50%
[3]
  Population Apoptotic (%): 60% and 76%
  Population Fragmented Nuclei (%): 19% and 10%
  Population Healthy Nuclei (%): 66% and 75%
  Population Hoechst High Intensity Objects (%): 0%
  Population Membrane Permeable-Phenotype (%): 0% and 2%
  Population Mitochondria Different-Phenotype (%): 0% and 1%
  Population Mitotic Cells (%): 40% and 23%
  Population Normal (%): 100% and 99%
  Population Pyknosed Nuclei (%): 13% and 14%
  Population Tubulin-Different-Phenotype (%): 91% and 84%
[4]
  Population Apoptotic (%): 84% and 69%
  Population Fragmented Nuclei (%): 12% and 17%
  Population Healthy Nuclei (%): 46% and 50%
  Population Hoechst High Intensity Objects (%): 2%
  Population Membrane Permeable-Phenotype (%): 20% and 40%
  Population Mitochondria Different-Phenotype (%): 7% and 15%
  Population Mitotic Cells (%): 15% and 30%
  Population Normal (%): 97%
  Population Pyknosed Nuclei (%): 41% and 32%
  Population Tubulin-Different-Phenotype (%): 59% and 65%
[5]
  Population Apoptotic (%): 80% and 82%
  Population Fragmented Nuclei (%): 10% and 8%
  Population Healthy Nuclei (%): 80% and 69%
  Population Hoechst High Intensity Objects (%): 0%
  Population Membrane Permeable-Phenotype (%): 7% and 5%
  Population Mitochondria Different-Phenotype (%): 5% and 4%
  Population Mitotic Cells (%): 20% and 17%
  Population Normal (%): 100% and 99%
  Population Pyknosed Nuclei (%): 10% and 21%
  Population Tubulin-Different-Phenotype (%): 82% and 85%
[6]
  Population Apoptotic (%): 66% and 85%
  Population Fragmented Nuclei (%): 19% and 10%
  Population Healthy Nuclei (%): 22% and 26%
  Population Hoechst High Intensity Objects (%): 0% and 4%
  Population Membrane Permeable-Phenotype (%): 62% and 35%
  Population Mitochondria Different-Phenotype (%): 37% and 18%
  Population Mitotic Cells (%): 33% and 14%
  Population Normal (%): 100% and 95%
  Population Pyknosed Nuclei (%): 58% and 63%
  Population Tubulin-Different-Phenotype (%): 87% and 70%

## Cn1cc(-n2cnc3c(NCc4nc5cc(Cl)c(Cl)cc5[nH]4)nc(N4CCOCC4)nc32)cn1
[1]
  Population Apoptotic (%): 41% and 88%
  Population Healthy Nuclei (%): 36% and 71%
  Population Hoechst High Intensity Objects (%): 0%
  Population Membrane Permeable-Phenotype (%): 5% and 7%
  Population Mitochondria Different-Phenotype (%): 0% and 8%
  Population Normal (%): 100%
  Population Pyknosed Nuclei (%): 36% and 24%
  Population Tubulin-Different-Phenotype (%): 58% and 50%
[2]
  Population Apoptotic (%): 62% and 75%
  Population Hoechst High Intensity Objects (%): 0%
  Population Membrane Permeable-Phenotype (%): 33% and 23%
  Population Mitochondria Different-Phenotype (%): 16% and 37%
  Population Mitotic Cells (%): 37% and 24%
  Population Normal (%): 100%
  Population Pyknosed Nuclei (%): 39% and 28%
  Population Tubulin-Different-Phenotype (%): 66% and 73%
[3]
  Population Apoptotic (%): 96% and 80%
  Population Fragmented Nuclei (%): 9% and 21%
  Population Healthy Nuclei (%): 11% and 13%
  Population Hoechst High Intensity Objects (%): 1% and 7%
  Population Membrane Permeable-Phenotype (%): 18% and 0%
  Population Normal (%): 98% and 92%
  Population Pyknosed Nuclei (%): 79% and 65%
  Population Tubulin-Different-Phenotype (%): 50% and 80%
[4]
  Population Apoptotic (%): 94% and 95%
  Population Hoechst High Intensity Objects (%): 1% and 0%
  Population Mitotic Cells (%): 5% and 4%
  Population Normal (%): 98% and 100%
  Population Pyknosed Nuclei (%): 64% and 61%
  Population Tubulin-Different-Phenotype (%): 89% and 33%
[5]
  Population Apoptotic (%): 100% and 86%
  Population Fragmented Nuclei (%): 10% and 16%
  Population Healthy Nuclei (%): 4% and 0%
  Population Hoechst High Intensity Objects (%): 2% and 7%
  Population Mitotic Cells (%): 0% and 13%
  Population Normal (%): 97% and 92%
  Population Pyknosed Nuclei (%): 85% and 83%
[6]
  Population Apoptotic (%): 94% and 92%
  Population Healthy Nuclei (%): 10% and 5%
  Population Hoechst High Intensity Objects (%): 0% and 1%
  Population Membrane Permeable-Phenotype (%): 100% and 57%
  Population Mitochondria Different-Phenotype (%): 100% and 57%
  Population Mitotic Cells (%): 5% and 7%
  Population Normal (%): 100% and 98%
  Population Pyknosed Nuclei (%): 44% and 85%
  Population Tubulin-Different-Phenotype (%): 100% and 85%

Reference: ChEMBL document CHEMBL5303300, “EUbOPEN Chemogenomics Library - Multiplex” (2023)
